Measured values published in ChEMBL document CHEMBL1146906, “Novel potent anticonvulsant agent containing a tetrahydroisoquinoline skeleton” (2006).

Assays:
Mus musculus [1] = experiment: Anticonvulsant activity against tonic phase of audiogenic seizures in ip dosed DBA/2 mouse; type: functional; settings: DBA/2, ip
How it was run: (§1)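 DBA/2 mice of either sex, groups of 10, given vehicle or each dose intraperitoneally, then exposed to auditory stimulation […]. Incidence of each seizure phase scored. ED50 per phase from dose-response curves fitted by Litchfield and Wilcoxon method. Groups compared by Fisher's exact probability test.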

Mus musculus [2] = experiment: Anticonvulsant activity against clonic phase of audiogenic seizures in ip dosed DBA/2 mouse; type: functional; settings: DBA/2, ip; how it was run: as §1
[3] = target: Glutamate receptor ionotropic, kainate (Rattus norvegicus) (UniProt P22756+Q01812+P42260+P42264+Q63273); experiment: Displacement of [3H]kainic acid from kainate receptor at 0.5 uM; type: protein-complex assay
How it was run: (§2)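 Radioligand binding assays run at 0.5 µM test compound, using [3H]AMPA, [3H]CGP 39653 or [3H]kainic acid as ligand.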

Rattus norvegicus = organism: Rattus norvegicus; experiment: Inhibition of AMPA-induced membrane current in Wistar rat olfactory cortex at 0.5 uM by voltage clamp method; type: functional; set-up: scale not given: the % may be the effect or the level left
How it was run: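 Transverse olfactory cortex slices from male Wistar rats, kept in oxygenated Krebs solution and superfused with 1 µM TTX. Neurons voltage-clamped at -70 mV. Test agent diluted from DMSO stock into Krebs (0.1-1% v/v DMSO) and pre-incubated 10 min. Peak inward currents evoked by 0.25-5 µM AMPA measured. Pooled means, N = 7.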

[4] = target: Glutamate NMDA receptor (Rattus norvegicus) (UniProt P35439+Q00959+Q00960+Q00961+Q62645+Q8VHN2+Q9R1M7); experiment: Displacement of [3H]CGP-39653 from NMDA receptor at 0.5 uM; type: protein-complex assay; how it was run: as §2
[5] = target: Glutamate receptor ionotropic, AMPA (Rattus norvegicus) (UniProt P19491+P19492+P19493+P19490); experiment: Displacement of [3H]AMPA from AMPA receptor at 0.5 uM; type: protein-complex assay; how it was run: as §2

Row | SMILES | ED50 (Mus musculus [1]) | ED50 (Mus musculus [2]) | also measured
1 | COc1cc2c(cc1OC)C(c1cccc([N+](=O)[O-])c1)N(C(=O)CN1CCCCC1)CC2 (stereo not drawn) | 82.8 µmol/kg | > 100 µmol/kg | 
2 | CCN(CC)CC(=O)N1CCc2cc(OC)c(OC)cc2C1c1cccc(N)c1 (stereo not drawn) | 50.5 µmol/kg | 111 µmol/kg | 
3 | COc1cc2c(cc1OC)C(c1ccc(Br)cc1)N(C(=O)CN1CCOCC1)CC2 (stereo not drawn) | 83.8 µmol/kg | > 100 µmol/kg | 
4 | COc1cc2c(cc1OC)C(c1ccc(N)cc1)N(C(=O)CN1CCCCC1)CC2 (stereo not drawn) | 45.3 µmol/kg | 84.9 µmol/kg | 
5 | COc1cc2c(cc1OC)C(c1ccc([N+](=O)[O-])cc1)N(C(=O)CN1CCOCC1)CC2 (stereo not drawn) | 56.5 µmol/kg | > 100 µmol/kg | 
6 | CCN(CC)CC(=O)N1CCc2cc(OC)c(OC)cc2C1c1ccc(Br)cc1 (stereo not drawn) | 24.7 µmol/kg | 50.5 µmol/kg | 
7 | COc1cc2c(cc1OC)C(c1cccc([N+](=O)[O-])c1)N(C(=O)CN1CCOCC1)CC2 (stereo not drawn) | > 100 µmol/kg | > 100 µmol/kg | 
8 | COc1cc2c(cc1OC)C(c1cccc(N)c1)N(C(=O)CN1CCOCC1)CC2 (stereo not drawn) | 34.3 µmol/kg | 63.4 µmol/kg | 
9 | COc1cc2c(cc1OC)C(c1cccc(N)c1)N(C(=O)CN1CCCCC1)CC2 (stereo not drawn) | 47.3 µmol/kg | 70.2 µmol/kg | 
10 | COc1cc2c(cc1OC)C(c1ccc(N)cc1)N(C(=O)CN1CCOCC1)CC2 (stereo not drawn) | 63.4 µmol/kg | 87.5 µmol/kg | 
11 | CCN(CC)CC(=O)N1CCc2cc(OC)c(OC)cc2C1c1ccc(Cl)cc1 (stereo not drawn) | 11.8 µmol/kg | 24.7 µmol/kg | 
12 | COc1cc2c(cc1OC)C(c1ccc(F)cc1)N(C(=O)CN1CCOCC1)CC2 (stereo not drawn) | 46.9 µmol/kg | 71.7 µmol/kg | 
13 | COc1cc2c(cc1OC)C(c1ccc([N+](=O)[O-])cc1)N(C(=O)CN1CCCCC1)CC2 (stereo not drawn) | > 100 µmol/kg | > 100 µmol/kg | 
14 | CCN(CC)CC(=O)N1CCc2cc(OC)c(OC)cc2C1c1ccccc1 (stereo not drawn) | 34.8 µmol/kg | 49.1 µmol/kg | 
15 | COc1cc2c(cc1OC)C(c1ccccc1)N(C(=O)CN1CCCCC1)CC2 (stereo not drawn) | > 100 µmol/kg | > 100 µmol/kg | 
16 | COc1cc2c(cc1OC)C(c1ccc(N)cc1)=NNC(=O)C2 |  | 15 µmol/kg | 
17 | CC(=O)N1N=C(c2ccc(N)cc2)c2cc3c(cc2C[C@H]1C)OCO3 [TALAMPANEL] | 9.7 µmol/kg |  | 
18 | CCN(CC)CC(=O)N1CCc2cc(OC)c(OC)cc2C1c1cccc([N+](=O)[O-])c1 (stereo not drawn) | 16.7 µmol/kg | 38.6 µmol/kg | 
19 | COc1cc2c(cc1OC)C(c1ccccc1)N(C(=O)CN1CCOCC1)CC2 (stereo not drawn) | > 100 µmol/kg | > 100 µmol/kg | 
20 | COc1cc2c(cc1OC)C(c1ccc(F)cc1)N(C(=O)CN1CCCCC1)CC2 (stereo not drawn) | 63 µmol/kg | 82.8 µmol/kg | 
21 | CCN(CC)CC(=O)N1CCc2cc(OC)c(OC)cc2C1c1ccc(F)cc1 (stereo not drawn) | 33 µmol/kg | 44.5 µmol/kg | 
22 | CCN(CC)CC(=O)N1CCc2cc(OC)c(OC)cc2C1c1ccc(N)cc1 (stereo not drawn) | 49 µmol/kg | 80.2 µmol/kg | 
23 | COc1cc2c(cc1OC)C(c1ccc(Cl)cc1)N(C(=O)CN1CCOCC1)CC2 (stereo not drawn) | 82.8 µmol/kg | > 100 µmol/kg | 
24 | CCN(CC)CC(=O)N1CCc2cc(OC)c(OC)cc2C1c1ccc([N+](=O)[O-])cc1 (stereo not drawn) | > 100 µmol/kg | > 100 µmol/kg | 
25 | COc1cc2c(cc1OC)C(c1ccc(Cl)cc1)N(C(=O)CN1CCCCC1)CC2 (stereo not drawn) | 17 µmol/kg | 39.8 µmol/kg | 
26 | COc1cc2c(cc1OC)C(c1ccc(Br)cc1)N(C(=O)CN1CCCCC1)CC2 (stereo not drawn) |  |  | Activity [3]: < 6%; Activity (Rattus norvegicus): 6%; Activity [4]: < 6%; Activity [5]: < 6%
27 | COc1cc2c(cc1OC)C(c1ccc(Cl)cc1)N(C(C)=O)CC2 (stereo not drawn) |  |  | Activity (Rattus norvegicus): 7%
